The list is not random: actives were taken first. Their share in the collection is about 3.4%.
SIRT5 inh = inhibitors of human sirtuin-5 desuccinylase; Q9NXA8; Purified SirT5, succinyl-peptide AMC, trypsin-coupled fluorescence; inhibition, % at 15 µM; 1.1% of 330,000 active; AID 652115; in the data active = inhibition above about 15%; inconclusive = no clear call, values can overlap the other calls
S100A4 MyoIIA = blocks human S100A4 binding to myosin IIA peptide | 0.14% of 360,000 active | P26447 | AID 652163 | S100A4/TAMRA-MyoIIA peptide fluorescence polarization | inhibition, % at 10.7 µM;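 active = mean inhibition of at least 70% across replicates, with every replicate also reaching that level; inconclusive = mean inhibition reaches 70% but some replicates fall short; inactive = mean inhibition below 70%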
Target sequence (P26447 whole entry, looked up): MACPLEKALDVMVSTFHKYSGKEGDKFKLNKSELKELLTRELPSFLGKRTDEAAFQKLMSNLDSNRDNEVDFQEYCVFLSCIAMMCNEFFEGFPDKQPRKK
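Material: human S100A4 monomer with TAMRA-labelled myosin IIA peptide; buffer or medium: HEPES pH 7.2 with CaCl2, KCl, NaCl, DTT, Triton; compound dosing: one concentration per compound; schedule: 5 min incubation before reading; benchmarks: neutral control DMSO, positive control TFP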
ERAP1 HTS inh = inhibitors of human ERAP1 aminopeptidase. Q9NZ08. inhibition, % at 10.7 µM. 0.15% of 340,000 active. recombinant ERAP1, Leu-AMC fluorescence, 60 min;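 active = mean replicate inhibition of at least 30%, or all replicates individually reaching that 30% level; inactive = mean below 30% and not every replicate reaching it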;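 also: 0% = neutral control wells and 100% = L-leucinethiol positive control wells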
E-selectin induc = E-selectin induction on HUVECs | HUVEC E-selectin immunofluorescence imaging; normalized: neutral wells 0, TNF-alpha wells 100 | activation, % at 7.58 µM | 0.37% of 260,000 active;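 active = mean E-selectin-positive cell signal at least 10% of the positive control, reached in at least 60% of replicates, without over 20% cell loss; inconclusive = no rule given, readout overlaps actives, possibly toxicity-flagged; inactive = the rest, including those meeting only one limit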
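Material: HUVEC primary endothelial cells; Amount: 3,000 cells per well; Dosing: single concentration; Medium: EGM-2 growth medium on 0.1% gelatin-coated wells; Read-out basis: percent E-selectin-positive cells; Signal: immunofluorescence imaging; Control set: TNF-alpha, DMSO.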
rRNA inh HTS = inhibitors of bacterial rRNA selective over humanized ribosomes; GFP signal change (wild-type ribosome), % (test concentration not listed); AID 720706; 1.6% of 350,000 active; E. coli WT GFP vs humanized-ribosome RFP mutants, fluorescence, 24 h; active compounds read low; DMSO median 0, no signal -100;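 active = significant combined selectivity score with lowered wild-type GFP, culture density cut under 30%, mutant RFP and density less affected; inactive = any of these conditions unmet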
MLL AF4-AF9 inh = inhibitors of human MLL-AF4/AF9 interaction; P42568; AlphaScreen, biotin-AF4 peptide binding to FLAG-AF9; inhibition, % at 10 µM; 0.47% of 350,000 active; AID 651704;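 active = every replicate reaching a set inhibition limit, whatever the replicate mean, cut at about 25% in these data; inconclusive = mean inhibition reaches that limit but some replicates miss it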;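 also: 0% = plate neutral control median and 100% = total signal loss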
Target sequence (P42568 whole entry, looked up): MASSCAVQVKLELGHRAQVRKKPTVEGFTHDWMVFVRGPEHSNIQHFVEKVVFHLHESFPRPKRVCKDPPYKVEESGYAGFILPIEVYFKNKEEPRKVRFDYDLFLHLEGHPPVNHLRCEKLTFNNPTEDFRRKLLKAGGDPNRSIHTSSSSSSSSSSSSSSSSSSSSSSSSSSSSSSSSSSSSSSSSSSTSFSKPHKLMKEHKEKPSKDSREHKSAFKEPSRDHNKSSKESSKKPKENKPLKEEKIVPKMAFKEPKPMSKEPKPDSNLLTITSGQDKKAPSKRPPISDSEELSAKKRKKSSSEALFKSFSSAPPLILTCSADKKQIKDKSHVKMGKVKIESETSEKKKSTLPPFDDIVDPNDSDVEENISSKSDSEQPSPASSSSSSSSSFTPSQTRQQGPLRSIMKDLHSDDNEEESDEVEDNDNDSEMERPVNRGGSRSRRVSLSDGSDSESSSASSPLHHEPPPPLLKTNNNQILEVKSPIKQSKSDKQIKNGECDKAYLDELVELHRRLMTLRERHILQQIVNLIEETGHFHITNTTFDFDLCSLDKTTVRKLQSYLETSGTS
Alpha interfer = counter-screen: AlphaScreen signal interference. shares compounds with MLL AF4-AF9 inh. signal luminescence. AC50, µM (top dose mostly 12 µM), inactives show top-dose activity change, negative = inhibition. 45% of 530 active; cut-off not given, nearly all actives have AC50 up to about 14 µM
* marks the source's active call; other numbers are inactive results; ? = inconclusive; . = no result shown.

SMILES | SIRT5 inh | S100A4 MyoIIA | ERAP1 HTS inh | E-selectin induc | rRNA inh HTS | MLL AF4-AF9 inh | Alpha interfer
Cc1[nH]c2ccccc2c1C(C#N)(C#N)C1C(=O)c2ccccc2C1=O | 0 | 2 | 2 | . | -22 | 65* | 2µM*
O=C(Nc1ccc(Cl)c(Cl)c1)N[C@H]1CC[C@@H](CCn2cc(C3CC3)nn2)O[C@@H]1CO | -1 | 2 | -2 | 0 | -4 | 1 | .
O=[N+]([O-])c1cc(CN2CCCC2)ccc1Sc1ccc(Cl)cc1 | -4 | -4 | 7 | -1 | -28 | 34* | -32%
CC(=O)c1cccc(N=c2scc(-c3ccc(S(=O)(=O)N4CCOCC4)cc3)n2CCO)c1 | 0 | -2 | -4 | -1 | -14 | 17 | .
O=C(Nc1cc(F)ccc1F)N[C@@H]1C=C[C@H](CC(=O)N2CCc3ccccc3C2)O[C@@H]1CO | 0 | 4 | 0 | 0 | -3 | 1 | .
COC(=O)Cn1c(C)nc([N+](=O)[O-])c1Br | -12 | 23 | -1 | -3 | 11 | 2 | .
CN1[C@@H]2Cn3c(ccc(-c4ccncc4)c3=O)[C@H]1[C@@H](C(=O)NCC1CCCCC1)[C@@H]2CO | . | . | . | 0 | 1 | . | .
CN(C)c1ccc(C(CNC(=O)c2ccccc2F)c2c[nH]c3ccccc23)cc1 (centres undefined) | -2 | 3 | 0 | . | -13 | 7 | .
COc1ccc2c3c(n(C)c2c1)[C@@H](CO)N(C(=O)CN(C)C)CC31CN(C(=O)NC(C)C)C1 | . | . | . | 0 | 3 | 0 | .
O=C(CN1CCCC1)N/N=C/c1c(O)ccc2ccccc12 | 2 | -3 | 3 | . | -2 | 38* | 5.7µM*
O=C(NC(=S)NCc1ccccc1)c1ccccc1F | 13 | 2 | -1 | . | -5 | . | .
CSc1cccc(NC(=O)CCNC(=O)c2ccco2)c1 | 3 | -37 | -2 | 4 | 1 | -3 | .
Cc1ccnc(SCc2cn3c(C)cccc3n2)n1 | 0 | 2 | 10 | . | -10 | -3 | .
C[C@@H]1CN([C@H](C)CO)C(=O)Cc2cc(N(C)C)ccc2O[C@@H]1CN(C)Cc1ccc(Cl)c(Cl)c1 | 3 | -7 | 1 | 0 | -4 | 31* | -27%
CN(C)CC#Cc1ccc([C@@H]2[C@H]3CN(C(=O)c4cccc(F)c4)CC(=O)N3[C@H]2CO)cc1 | -10 | -2 | -4 | 0 | -2 | -3 | .
COc1ccccc1-c1ccc(=O)n(CC(=O)NCC2CCCO2)n1 (centres undefined) | 2 | -1 | 1 | 0 | 13 | -2 | .
C[n+]1c(-c2ccc(C=NNC(=O)c3ccc(C(=O)NN=Cc4ccc(-c5cn6ccccc6[n+]5C)cc4)cc3)cc2)cn2ccccc21 | 0 | 3 | -2 | 0 | . | 78* | -18%
COc1ccccc1CNC(=O)C[C@@H]1CC[C@@H]2[C@H](COC[C@@H](O)CN2C(=O)Nc2ccc(F)cc2)O1 | . | . | . | 0 | 4 | . | .
Fc1ccc([C@@H]2CCNC[C@H]2COc2ccc3c(c2)OCO3)cc1 | -5 | 0 | -3 | 0 | -58 | 34* | -28%
CCOc1ccccc1C(=O)NCC(=O)OCCCOC(=O)CNC(=O)c1ccccc1OCC | 0 | -12 | 9 | 0 | -9 | 0 | .
COc1ccc(C(CCNCc2ccc(N(C)C)cc2)C(C)C)cc1 (centres undefined) | 1 | -2 | -4 | 0 | . | 41* | 11µM*
C[C@@H]1CN([C@@H](C)CO)S(=O)(=O)c2ccc(/C=C/c3ccccc3)cc2O[C@@H]1CN(C)CC1CC1 | -2 | -1 | 3 | 0 | 3 | 24 | .
CN(C)CCCNC(=O)[C@@H]1[C@@H](CO)[C@@H]2Cn3c(cccc3=O)[C@H]1N2CC1CC1 | -3 | 1 | 1 | 0 | 2 | -3 | .
COc1ccc(CN(C)C[C@@H]2OCCCC[C@H](C)Oc3ccc(NC(=O)Nc4ccc5c(c4)OCO5)cc3C(=O)N([C@H](C)CO)C[C@H]2C)cc1 | -1 | -3 | -3 | 0 | -26 | 25* | .
Oc1cc(NCCN2CCOCC2)cc2cccnc12 | -3 | 11 | 0 | 0 | 41 | 27* | 12µM*
SMILES | SIRT5 inh | S100A4 MyoIIA | ERAP1 HTS inh | E-selectin induc | rRNA inh HTS | MLL AF4-AF9 inh | Alpha interfer
C[C@H](CO)N1C[C@H](C)[C@@H](CN(C)C(=O)CN2CCOCC2)Oc2cc(/C=C/c3ccccc3)ccc2S1(=O)=O | 1 | 0 | 0 | 0 | -6 | 8 | .
CCOc1cccc2sc(NC(=O)CCS(=O)(=O)c3ccccc3)nc12 | 0 | -7 | -6 | -1 | -1 | -1 | .
Cc1[nH]n(-c2ccccc2)c(=O)c1N=Nc1c(O)cc(S(=O)(=O)N(C)C)c2ccccc12 | . | 1 | . | 0 | 9 | 50* | 9%
COc1ccccc1CN1C[C@@H]2N[C@H](C1)C2c1ccc(-c2ccccc2OC)cc1 (some centres undefined) | 5 | -34 | -1 | 0 | -60 | 14 | .
Cc1ccccc1-n1c(-c2ccco2)n[nH]c1=S | -6 | 1 | 1 | 0 | 9 | -9 | .
COc1ccc(/C=N/N2CCN(c3ccccc3OC)CC2)cc1Br | 0 | -1 | -1 | . | -8 | 27* | -20%
Cc1oc2ccc(OCc3ccc(Br)cc3)cc2c1C(=O)O | -4 | -2 | -3 | 0 | -26* | -1 | .
c1ccc2c(c1)nc(Nc1ccc(N3CCCCC3)cc1)c1nncn12 | 4 | -6 | -3 | 0 | 6 | 36* | -16%
C[C@H](CO)N1C[C@H](C)[C@@H](CN(C)Cc2ccc(Cl)c(Cl)c2)Oc2c(NC(=O)CCCCCC(=O)Nc3ccccc3N)cccc2C1=O | -2 | . | . | 324* | -6 | -3 | .
Oc1ccc(O)c(C=NNC(=S)NC2CC3CC2C2C=CCC32)c1 (centres undefined) | 1 | -1 | -2 | 1 | -63 | 35* | 12µM*
C[C@H]1CCCCO[C@H](CN(C)Cc2ccc(Cl)c(Cl)c2)[C@@H](C)CN([C@@H](C)CO)C(=O)c2cc(N(C)C)ccc2O1 | 4 | 10 | 1 | . | . | 63* | 13µM*
O=C(CNC(=O)c1ccccc1)N=Nc1c(O)[nH]c2ccc(Br)cc12 | -5 | 0 | 8 | . | 6 | -1 | .
C[C@@H]1CCCCO[C@@H](CN(C)S(C)(=O)=O)[C@H](C)CN([C@@H](C)CO)C(=O)c2cc(NS(C)(=O)=O)ccc2O1 | . | . | . | 0 | 2 | . | .
